ChEMBL document CHEMBL1129660, “Studies on 6-aminoquinolones: synthesis and antibacterial evaluation of 6-amino-8-methylquinolones” (J Med Chem, 1996)
≈ marks a conversion by molar mass, not a printed value.

Test system: Pseudomonas aeruginosa
Assay: Antibacterial activity tested against P. ae (Pseudomonas aeruginosa) ATCC 9027
Type: functional
Conditions: not given
Method in brief: (§1)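 MICs (µg/mL) determined by conventional agar dilution against a panel of eight Gram-negative and five Gram-positive reference strains.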
In the case of `Cc1c(N2CCc3ccccc3C2)c(N)cc2c(=O)c(C(=O)O)cn(C3CC3)c12`, the MIC is reported as 0.5 mg/L (≈ 1.28 µM).

Test system: Staphylococcus aureus
Assay: Antibacterial activity tested against Staphylococcus aureus Methicillin-and Ciprofloxacin resistants; Range is 0.05-1 ug/mL
Type: functional
Conditions: not given
For `Cc1c(N2CCc3ccccc3C2)c(N)cc2c(=O)c(C(=O)O)cn(C3CC3)c12`, the MIC was 0.05 mg/L (≈ 0.128 µM).

Test system: Escherichia coli
Assay: Antibacterial activity tested against Escherichia coli ATCC 8739
Type: functional
Conditions: not given
Method in brief: as §1
For `Cc1c(N2CCc3ccccc3C2)c(N)cc2c(=O)c(C(=O)O)cn(C3CC3)c12`, the MIC was 0.008 mg/L (≈ 0.0205 µM).

Test system: Staphylococcus aureus
Assay: Antibacterial activity against Staphylococcus aureus MPR 5
Type: functional
Conditions: not given
Method in brief: as §1
In the case of `Cc1c(N2CCc3ccccc3C2)c(N)cc2c(=O)c(C(=O)O)cn(C3CC3)c12`, the MIC is reported as 0.008 mg/L (≈ 0.0205 µM).

Test system: Staphylococcus aureus
Assay: Antibacterial activity tested against Staphylococcus aureus; Range is 0.004-0.03 ug/mL
Type: functional
Conditions: not given
For `Cc1c(N2CCc3ccccc3C2)c(N)cc2c(=O)c(C(=O)O)cn(C3CC3)c12`, the MIC was 0.004 mg/L (≈ 0.0103 µM).

Test system: Enterobacter cloacae
Assay: Antibacterial activity tested against Enterobacter cloacae OMNFI 174
Type: functional
Conditions: not given
For `Cc1c(N2CCc3ccccc3C2)c(N)cc2c(=O)c(C(=O)O)cn(C3CC3)c12`, the MIC was 0.25 mg/L (≈ 0.642 µM).

Test system: Proteus vulgaris
Assay: Antibacterial activity tested against Proteus vulgaris CNUR 5
Type: functional
Conditions: not given
Method in brief: as §1
`Cc1c(N2CCc3ccccc3C2)c(N)cc2c(=O)c(C(=O)O)cn(C3CC3)c12` gave an MIC of 2 mg/L (≈ 5.14 µM).

Test system: Staphylococcus aureus
Assay: Antibacterial activity against Staphylococcus aureus ATCC 6538
Type: functional
Conditions: not given
Method in brief: as §1
With `Cc1c(N2CCc3ccccc3C2)c(N)cc2c(=O)c(C(=O)O)cn(C3CC3)c12` the MIC was 0.008 mg/L (≈ 0.0205 µM).

Test system: Enterococcus faecalis
Assay: Antibacterial activity tested against Enterococcus faecalis
Type: functional
Conditions: not given
`Cc1c(N2CCc3ccccc3C2)c(N)cc2c(=O)c(C(=O)O)cn(C3CC3)c12` gave an MIC of 0.06 mg/L (≈ 0.154 µM).

Test system: Bacteria
Assay: Geometric mean of antibacterial activity (Gram +ve bacteria) of the compound
Type: functional
Conditions: not given
Method in brief: (§2)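 Geometric means calculated from agar-dilution MICs (µg/mL), taken separately across the five Gram-positive and the eight Gram-negative panel strains.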
`Cc1c(N2CCc3ccccc3C2)c(N)cc2c(=O)c(C(=O)O)cn(C3CC3)c12` gave a Geometric mean of 0.024.

Test system: Providencia stuartii
Assay: Antibacterial activity tested against Providencia stuartii CNUR 5
Type: functional
Conditions: not given
Method in brief: as §1
With `Cc1c(N2CCc3ccccc3C2)c(N)cc2c(=O)c(C(=O)O)cn(C3CC3)c12` the MIC was 0.06 mg/L (≈ 0.154 µM).

Test system: Escherichia coli
Assay: Inhibitory activity against gyrase supercoiling activity from Escherichia coli
Type: functional
Conditions: not given
Method in brief: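 Inhibition of DNA gyrase supercoiling activity, by a previously described protocol with slight modifications. IC50 derived by densitometric quantification of the supercoiled DNA peak in an agarose gel.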
With `Cc1c(N2CCc3ccccc3C2)c(N)cc2c(=O)c(C(=O)O)cn(C3CC3)c12` the IC50 was 3.58 mg/L (≈ 9.19 µM).

Test system: Enterococcus faecium
Assay: Antibacterial activity tested against Enterococcus faecium; Range is 0.06-1 ug/mL
Type: functional
Conditions: not given
`Cc1c(N2CCc3ccccc3C2)c(N)cc2c(=O)c(C(=O)O)cn(C3CC3)c12` gave an MIC of 0.06 mg/L (≈ 0.154 µM).

Test system: Klebsiella pneumoniae
Assay: Antibacterial activity tested against Klebsiella pneumoniae (Klebsiella pneumoniae) ATCC 10031
Type: functional
Conditions: not given
Method in brief: as §1
For `Cc1c(N2CCc3ccccc3C2)c(N)cc2c(=O)c(C(=O)O)cn(C3CC3)c12`, the MIC was 0.06 mg/L (≈ 0.154 µM).

Species: Mus musculus
Assay: Minimum inhibitory concentration against Septicemia caused by Staphylococcus aureus in mice
Type: functional
Conditions: not given
Work on `Cc1c(N2CCc3ccccc3C2)c(N)cc2c(=O)c(C(=O)O)cn(C3CC3)c12` yielded an MIC of 0.016 mg/L (≈ 0.0411 µM).

Test system: Streptococcus pneumoniae
Assay: Antibacterial activity tested against Streptococcus pneumoniae
Type: functional
Conditions: not given
For `Cc1c(N2CCc3ccccc3C2)c(N)cc2c(=O)c(C(=O)O)cn(C3CC3)c12`, the MIC was 0.13 mg/L (≈ 0.334 µM).

Test system: Staphylococcus epidermidis
Assay: Antibacterial activity tested against Staphylococcus epidermidis CPHL A2
Type: functional
Conditions: not given
Method in brief: as §1
For `Cc1c(N2CCc3ccccc3C2)c(N)cc2c(=O)c(C(=O)O)cn(C3CC3)c12`, the MIC was 0.016 mg/L (≈ 0.0411 µM).

Test system: not listed separately
Assay: Geometric mean of antibacterial activity (Gram -ve bacteria) of the compound
Type: functional
Conditions: not given
Method in brief: as §2
`Cc1c(N2CCc3ccccc3C2)c(N)cc2c(=O)c(C(=O)O)cn(C3CC3)c12` showed a Geometric mean of 0.105.

Test system: Escherichia coli
Assay: Antibacterial activity tested against Escherichia coli ISF 432
Type: functional
Conditions: not given
Method in brief: as §1
For `Cc1c(N2CCc3ccccc3C2)c(N)cc2c(=O)c(C(=O)O)cn(C3CC3)c12`, the MIC was 0.008 mg/L (≈ 0.0205 µM).

Test system: Shigella
Assay: Antibacterial activity tested against Shigella enteritidis
Type: functional
Conditions: not given
Method in brief: as §1
For `Cc1c(N2CCc3ccccc3C2)c(N)cc2c(=O)c(C(=O)O)cn(C3CC3)c12`, the MIC was 0.25 mg/L (≈ 0.642 µM).

Test system: Staphylococcus epidermidis
Assay: Antibacterial activity tested against Staphylococcus epidermidis HCF Berset C
Type: functional
Conditions: not given
Method in brief: as §1
`Cc1c(N2CCc3ccccc3C2)c(N)cc2c(=O)c(C(=O)O)cn(C3CC3)c12` gave an MIC of 0.03 mg/L (≈ 0.077 µM).

Test system: Enterococcus faecalis
Assay: Antibacterial activity tested against Streptococcus faecalis LEP Br
Type: functional
Conditions: not given
Method in brief: as §1
`Cc1c(N2CCc3ccccc3C2)c(N)cc2c(=O)c(C(=O)O)cn(C3CC3)c12` gave an MIC of 0.25 mg/L (≈ 0.642 µM).

Test system: Mus musculus
Assay: Efficacy against Septicemia caused by Staphylococcus aureus in mice by subcutaneous administration
Type: functional
Conditions: sc
Method in brief: (§3)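 S. aureus Smith ATCC19636, overnight brain-heart infusion culture diluted in 5% mucin, given i.p. (0.5 mL) to male and female CD-1 mice (18-22 g). Single s.c. or oral dose within 10 min of infection, drug in DMSO/0.5% methocel or as suspension. 3-5 dose groups of six mice; ED50 with 95% limits by Spearman-Kärber from day-7 survival.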
`Cc1c(N2CCc3ccccc3C2)c(N)cc2c(=O)c(C(=O)O)cn(C3CC3)c12` showed an ED50 of 1.3 mg/kg.

Test system: Mus musculus
Assay: Efficacy against Septicemia caused by Staphylococcus aureus in mice by Oral administration
Type: functional
Conditions: not given
Method in brief: as §3
Work on `Cc1c(N2CCc3ccccc3C2)c(N)cc2c(=O)c(C(=O)O)cn(C3CC3)c12` yielded an ED50 of 5 mg/kg.
